# Experiments:
# [1] = system: glucosylceramide (GlcCer) plasma concentration; test: MAD study pharmacodynamics: plasma GlcCer; assay type: in vivo, human
# How it was run: (§1)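 Healthy men and women (1:1), 8 active and 2 placebo per cohort. Oral 30, 100, 300 or 1,000 mg b.i.d. for 7 days. Morning dose after a 10-hour fast, evening dose 2 hours after dinner. Plasma sampled on Days 1, 2, 4 and 7 and at 24, 48 and 72 h after the last dose. Validated LC-MS/MS. Percent change from Day 1 predose.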
# [2] = system: lactosylceramide (LacCer) plasma concentration; test: MAD study pharmacodynamics: plasma LacCer; assay type: in vivo, human; conditions: 72 hours after the last dose
# How it was run: as §1
# [3] = system: globotriaosylceramide (Gb3) plasma concentration; test: MAD study pharmacodynamics: plasma Gb3; assay type: in vivo, human; conditions: after last dose
# [4] = SAD study tolerability/safety; assay type: in vivo, human
# How it was run: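 Healthy men aged 18–55 years, single oral doses of 10–2,000 mg, 6 active and 2 placebo per cohort, staggered dosing. Fasted dosing, plus a fed period in the 300 mg cohort after at least 7 days washout. Subjects were confined until 48 h post-dose, with follow-up at 29–34 days. AEs, vital signs, ECG, examination and laboratory tests were summarised descriptively.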
# [5] = MAD study tolerability/safety; assay type: in vivo, human
# How it was run: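 Healthy men and women aged 18–55 years, BMI 18–30 kg/m2, 8 active and 2 placebo per cohort. Oral 30–1,000 mg b.i.d. for 7 days with staggered dosing. Subjects were confined until 72 h after the last dose, with follow-up at 29–34 days. AEs, vital signs, ECG, physical examination and clinical laboratory tests were recorded and summarised descriptively.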
# [6] = Cardiodynamic and exposure-response analysis of QT interval; assay type: in vivo, human
# [7] = system: non‐lysosomal glucosylceramidase (GBA2) vs glucosylceramide synthase (GCS); test: Relative inhibitory potency on GBA2 versus GCS; assay type: biochemical
# [8] = system: organic cation transporter 2; conditions: in vitro; ref Idorsia Pharmaceuticals Ltd, unpublished data; cited from earlier work
# [9] = cited from earlier work
# [10] = SAD, all doses, fasted conditions, 36 subjects
# [11] = MAD 300 mg b.i.d. for 7 days (n = 8)
smiles,measurement,setting,value
"CCCCCN1C[C@H](O)[C@@H](O)[C@H](O)[C@@H]1CO [sinbaglustat, (2S,3R,4R,5S)‐2‐(hydroxymethyl)‐1‐pentylpiperidine‐3,4,5‐triol]",GlcCer percentage change from baseline,"[1]; 1,000 mg b.i.d., 72 hours after the last dose",–19%
same,reduction in GlcCer,"[1]; highest tested dose (1,000 mg b.i.d.), repeated treatment",72%
same,LacCer percentage change from baseline,[2]; 30 mg b.i.d.,–8%
same,LacCer percentage change from baseline,"[2]; 1,000 mg b.i.d.",–33%
same,Gb3 mean percentage change from baseline after treatment stop,[3],remained stable for 3 days after treatment stop
same,"AEs in the 30, 300, and 2,000 mg cohort",[4]; SAD,No AE was reported
same,Dizziness (subjects),[4]; SAD 10 mg (n = 6),1
same,Number of subjects with at least 1 AE,[4]; SAD 10 mg (n = 6),1
same,Total number of AEs,[4]; SAD 10 mg (n = 6),1
same,Number of subjects with at least 1 AE,[4]; SAD 100 mg (n = 6),3
same,Rash (subjects),[4]; SAD 100 mg (n = 6),1
same,Total number of AEs,[4]; SAD 100 mg (n = 6),3
same,AEs under fed conditions,[4]; SAD 300 mg fed,no AE was reported
same,Headache (subjects),"[4]; SAD 1,000 mg (n = 6)",2
same,Nausea (subjects),"[4]; SAD 1,000 mg (n = 6)",1
same,Number of subjects with at least 1 AE,"[4]; SAD 1,000 mg (n = 6)",3
same,Palpitations (subjects),"[4]; SAD 1,000 mg (n = 6)",1
same,Viral upper respiratory tract (subjects),"[4]; SAD 1,000 mg (n = 6)",1
same,Vomiting (subjects),"[4]; SAD 1,000 mg (n = 6)",1
same,subjects reporting AEs (of 36 treated),"[4]; SAD, all doses, fasted conditions",7
same,subjects reporting AEs,[4]; [10],19%
same,total AEs reported,[4]; [10],13
same,"serious AEs, severe AEs, AEs leading to discontinuation","[4]; whole study (SAD and MAD), up to end‐of‐study","No serious AEs, severe AEs, or AEs leading to study or treatment discontinuation occurred"
same,Dizziness (subjects),[5]; MAD 30 mg b.i.d. (n = 8),4
same,Headache (subjects),[5]; MAD 30 mg b.i.d. (n = 8),2
same,Muscle twitching (subjects),[5]; MAD 30 mg b.i.d. (n = 8),1
same,Pain in extremity (subjects),[5]; MAD 30 mg b.i.d. (n = 8),1
same,Viral upper respiratory tract (subjects),[5]; MAD 30 mg b.i.d. (n = 8),1
same,Total number of AEs,[5]; MAD 30 mg b.i.d. for 7 days (n = 8),13
same,Dizziness (subjects),[5]; MAD 100 mg b.i.d. (n = 8),2
same,Fatigue (subjects),[5]; MAD 100 mg b.i.d. (n = 8),1
same,Total number of AEs,[5]; MAD 100 mg b.i.d. for 7 days (n = 8),8
same,Dizziness (subjects),[5]; MAD 300 mg b.i.d. (n = 8),1
same,Headache (subjects),[5]; MAD 300 mg b.i.d. (n = 8),2
same,Nausea (subjects),[5]; MAD 300 mg b.i.d. (n = 8),1
same,Rash (subjects),[5]; MAD 300 mg b.i.d. (n = 8),1
same,Number of subjects with at least 1 AE,[5]; [11],4
same,Total number of AEs,[5]; [11],8
same,Constipation (subjects),"[5]; MAD 1,000 mg b.i.d. (n = 8)",1
same,Decreased appetite (subjects),"[5]; MAD 1,000 mg b.i.d. (n = 8)",3
same,Diarrhea (subjects),"[5]; MAD 1,000 mg b.i.d. (n = 8)",2
same,Dizziness (subjects),"[5]; MAD 1,000 mg b.i.d. (n = 8)",3
same,Fatigue (subjects),"[5]; MAD 1,000 mg b.i.d. (n = 8)",2
same,Headache (subjects),"[5]; MAD 1,000 mg b.i.d. (n = 8)",4
same,Muscle twitching (subjects),"[5]; MAD 1,000 mg b.i.d. (n = 8)",1
same,Nausea (subjects),"[5]; MAD 1,000 mg b.i.d. (n = 8)",3
same,Palpitations (subjects),"[5]; MAD 1,000 mg b.i.d. (n = 8)",1
same,Vomiting (subjects),"[5]; MAD 1,000 mg b.i.d. (n = 8)",2
same,female subjects reporting headache (of 4),"[5]; MAD 1,000 mg b.i.d., female subjects",4
same,subjects reporting AEs (of 32 treated),"[5]; MAD, all doses",19
same,subjects reporting dizziness (of 32),"[5]; MAD, all doses",10
same,subjects reporting headache (of 32),"[5]; MAD, all doses",8
same,subjects reporting AEs,"[5]; MAD, all doses, 32 subjects",59%
same,total AEs reported,"[5]; MAD, all doses, 32 subjects",66
same,"effect on QTcF, HR, PR, and QRS intervals",[6]; change‐from‐baseline and placebo‐adjusted change‐from‐baseline,no clinically relevant effect
same,slope of concentration–ΔΔQTcF relationship,"[6]; linear mixed‐effects model, 90% CI −0.00008 to 0.00056, statistically nonsignificant",0.0002 ms per ng/mL
same,treatment effect‐specific intercept,"[6]; linear mixed‐effects model, nonstatistically significant",-2.7 ms
same,potency in inhibiting GBA2 relative to GCS,[7],50 fold
same,organic cation transporter 2 interaction,[8],a substrate and an inhibitor
same,blood‐brain barrier crossing,[9],crosses the blood‐brain barrier

# From paper PMC7993281 (Clinical and Translational Science, 2020)
